Source: ChEMBL document CHEMBL1151198, “A new antimalarial quassinoid from Simaba orinocensis” (J Nat Prod, 2004)
≈ marks a conversion by molar mass, not a printed value. Calls of active or inactive are those of the source. The calls are words filed in the database; no cut-off is given here.

Tests used:
[1] = system: HeLa; assay: Inhibition of protein synthesis in human HeLa cells at 10 uM by [35S]methionine metabolic labeling study; format: functional
[2] = system: HeLa; assay: Inhibition of translation in human HeLa cells at 10 uM by 35S-methionine metabolic labeling study; format: functional, cell-based
[3] = Inhibition of protein biosynthesis in mouse Krebs cells assessed as firefly luciferase activity at 10 uM after 1 hr by translation assay relative to control; format: functional
Outline: (§1)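 In vitro Krebs cell translation system read by firefly and renilla luciferase. Compounds at 10 or 2 µM; anisomycin 10 µM as reference and 0.5% DMSO as vehicle control. Values are average luciferase activity relative to control.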

[4] = Inhibition of protein biosynthesis in mouse Krebs cells assessed as renilla luciferase activity at 10 uM after 1 hr by translation assay relative to control; format: functional; outline: as §1
[5] = system: HeLa; assay: Inhibition of protein synthesis in human HeLa cells assessed as translation at 10 uM by [35S]methionine metabolic labeling study; format: functional; design: scale not given: the % may be the effect or the level left
[6] = Selectivity index, ratio of IC50 for african green monkey (Cercopithecus aethiops) Vero cells to IC50 for chloroquine-resistant Plasmodium falciparum W2; format: toxicity, cell-based; conditions: read-out: Ratio IC50
[7] = Selectivity index, ratio of IC50 for african green monkey (Cercopithecus aethiops) Vero cells to IC50 for chloroquine-sensitive Plasmodium falciparum D6; format: toxicity, cell-based; conditions: read-out: Ratio IC50
[8] = system: Leishmania donovani; assay: Antileishmanial activity against Leishmania donovani promastigotes after 48 hrs by alamar blue assay; format: functional, organism-based
[9] = system: Plasmodium falciparum; assay: Antimalarial activity against chloroquine-resistant Plasmodium falciparum W2 by LDH assay; format: functional, organism-based
[10] = system: Vero; assay: Cytotoxicity against african green monkey kidney Vero cells; format: cell-based; conditions: Chlorocebus sabaeus
[11] = system: CHO; assay: Cytotoxicity against CHO cells transfected with ICAM1 by MTT assay; format: cell-based; conditions: Cricetulus griseus
Outline: (§2)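 MTT viability assay, run on CHO-ICAM-1 cells and, separately, on RAW 264.7 cells. IC50 in µg/mL, mean ± SEM of three determinations.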

[12] = system: RAW264.7; assay: Inhibition of iNOS production in LPS-activated mouse RAW264.7 cells after 20 hrs; format: functional, cell-based; conditions: RAW264.7, 20 h
Outline: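 iNOS assay in RAW 264.7 cells, with L-NMMA, APDC and dexamethasone as reference inhibitors. IC50 in µg/mL, mean ± SEM of three determinations.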

[13] = system: RAW264.7; assay: Cytotoxicity against mouse RAW264.7 cells after 2 days by MTT assay; format: cell-based; conditions: RAW264.7, 48 h; outline: as §2
[14] = Specific index, ratio of IC50 for human HL60 cells to MIC for LFA1/ICAM1; format: functional, HL-60
Outline: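 Index calculated as XTT-assay IC50 (µg/mL) divided by the MIC from the LFA-1/ICAM-1-mediated aggregation primary screen (µg/mL). XTT IC50 values are given as mean ± SEM of three determinations.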

[15] = target: Intercellular adhesion molecule (ICAM-1), Integrin alpha-L/beta-2 (Homo sapiens, UniProt P05107+P05362+P20701); assay: Inhibition of LFA1/ICAM1-mediated adhesion of HL60 cells to CHO-ICAM1 cells; format: cell-based, HL-60
Outline: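 Secondary LFA-1/ICAM-1-mediated adhesion assay using HL-60 cells and CHO-ICAM-1 cells, with cytochalasin B as standard. IC50 in µg/mL, mean ± SEM of three determinations.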

[16] = system: HL-60; assay: Cytotoxicity against human HL60 cells by XTT assay; format: cell-based
Outline: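 XTT proliferation read-out combined with the primary assay for inhibitors of LFA-1/ICAM-1-mediated cell aggregation. IC50 in µg/mL, mean ± SEM of three determinations.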

[17] = Specific index, ratio of IC50 for mouse RAW264.7 to IC50 for iNOS production in mouse RAW264.7
Outline: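 Index calculated as the MTT IC50 in RAW 264.7 cells divided by the iNOS IC50 in the same cells.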

[18] = target: Intercellular adhesion molecule (ICAM-1), Integrin alpha-L/beta-2 (Homo sapiens) (UniProt P20701+P05362+P05107); assay: Inhibition of LFA1/ICAM1-mediated HL60 cell aggregation; format: cell-based; conditions: HL-60
Outline: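 Primary screen for LFA-1/ICAM-1-mediated cell aggregation run together with an XTT cell-proliferation read-out. Aggregation potency is reported as a minimum inhibitory concentration in µg/mL.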

[19] = Specific index, ratio of IC50 for CHO cells to IC50 for LFA1/ICAM1
Outline: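 Ratio of the MTT IC50 against CHO-ICAM-1 cells to the IC50 from the secondary LFA-1/ICAM-1-mediated adhesion assay, in which HL-60 cells adhere to CHO-ICAM-1 cells. IC50 values are in µg/mL, as mean ± SEM of three determinations.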

Sequence of Intercellular adhesion molecule (ICAM-1), Integrin alpha-L/beta-2 (P20701 whole entry): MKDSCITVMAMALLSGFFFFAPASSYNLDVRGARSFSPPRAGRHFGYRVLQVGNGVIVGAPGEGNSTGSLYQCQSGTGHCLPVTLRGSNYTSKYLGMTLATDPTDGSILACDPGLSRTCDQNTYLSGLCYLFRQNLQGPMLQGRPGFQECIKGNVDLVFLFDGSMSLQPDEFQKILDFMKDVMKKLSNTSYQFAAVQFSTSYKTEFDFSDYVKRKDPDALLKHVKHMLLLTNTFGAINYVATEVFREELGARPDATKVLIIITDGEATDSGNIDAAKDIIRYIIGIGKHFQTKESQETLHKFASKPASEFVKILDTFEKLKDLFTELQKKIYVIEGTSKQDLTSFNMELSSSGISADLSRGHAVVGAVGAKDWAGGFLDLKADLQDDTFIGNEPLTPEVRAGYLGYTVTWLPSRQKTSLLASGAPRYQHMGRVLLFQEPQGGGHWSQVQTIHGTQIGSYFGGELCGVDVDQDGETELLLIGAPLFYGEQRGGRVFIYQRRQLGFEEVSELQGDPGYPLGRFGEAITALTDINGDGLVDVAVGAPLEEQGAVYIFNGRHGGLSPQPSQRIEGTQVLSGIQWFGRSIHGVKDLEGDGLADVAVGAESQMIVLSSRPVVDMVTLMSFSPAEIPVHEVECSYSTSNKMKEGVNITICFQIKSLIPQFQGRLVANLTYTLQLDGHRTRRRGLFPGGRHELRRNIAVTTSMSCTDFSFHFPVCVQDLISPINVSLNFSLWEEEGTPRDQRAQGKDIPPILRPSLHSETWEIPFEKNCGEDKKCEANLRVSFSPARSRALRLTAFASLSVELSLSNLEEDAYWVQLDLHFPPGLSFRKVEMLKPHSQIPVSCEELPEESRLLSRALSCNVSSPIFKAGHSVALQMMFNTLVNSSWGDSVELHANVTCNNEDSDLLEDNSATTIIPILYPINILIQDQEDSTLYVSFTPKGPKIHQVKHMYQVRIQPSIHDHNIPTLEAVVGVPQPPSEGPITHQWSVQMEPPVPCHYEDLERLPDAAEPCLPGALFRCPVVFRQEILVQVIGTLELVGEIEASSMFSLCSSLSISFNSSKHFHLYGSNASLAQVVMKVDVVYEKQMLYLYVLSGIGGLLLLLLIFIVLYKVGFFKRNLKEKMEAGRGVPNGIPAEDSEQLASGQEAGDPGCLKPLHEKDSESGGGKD
Sequence of Intercellular adhesion molecule (ICAM-1), Integrin alpha-L/beta-2 (P05362 whole entry): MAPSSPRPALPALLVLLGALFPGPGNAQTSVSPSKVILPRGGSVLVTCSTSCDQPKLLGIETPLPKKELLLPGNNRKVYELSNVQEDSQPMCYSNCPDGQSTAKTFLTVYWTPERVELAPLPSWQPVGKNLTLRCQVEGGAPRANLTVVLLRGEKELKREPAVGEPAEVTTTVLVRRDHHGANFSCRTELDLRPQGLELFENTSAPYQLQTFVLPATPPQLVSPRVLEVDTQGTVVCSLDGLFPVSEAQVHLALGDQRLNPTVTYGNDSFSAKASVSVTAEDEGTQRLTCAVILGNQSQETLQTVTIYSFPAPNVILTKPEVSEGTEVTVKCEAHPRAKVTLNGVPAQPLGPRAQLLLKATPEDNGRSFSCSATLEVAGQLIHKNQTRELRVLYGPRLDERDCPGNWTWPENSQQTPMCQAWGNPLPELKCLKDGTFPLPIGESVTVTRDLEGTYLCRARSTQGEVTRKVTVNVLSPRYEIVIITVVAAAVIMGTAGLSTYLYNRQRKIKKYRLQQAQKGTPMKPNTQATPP
Sequence of Intercellular adhesion molecule (ICAM-1), Integrin alpha-L/beta-2 (P05107 whole entry): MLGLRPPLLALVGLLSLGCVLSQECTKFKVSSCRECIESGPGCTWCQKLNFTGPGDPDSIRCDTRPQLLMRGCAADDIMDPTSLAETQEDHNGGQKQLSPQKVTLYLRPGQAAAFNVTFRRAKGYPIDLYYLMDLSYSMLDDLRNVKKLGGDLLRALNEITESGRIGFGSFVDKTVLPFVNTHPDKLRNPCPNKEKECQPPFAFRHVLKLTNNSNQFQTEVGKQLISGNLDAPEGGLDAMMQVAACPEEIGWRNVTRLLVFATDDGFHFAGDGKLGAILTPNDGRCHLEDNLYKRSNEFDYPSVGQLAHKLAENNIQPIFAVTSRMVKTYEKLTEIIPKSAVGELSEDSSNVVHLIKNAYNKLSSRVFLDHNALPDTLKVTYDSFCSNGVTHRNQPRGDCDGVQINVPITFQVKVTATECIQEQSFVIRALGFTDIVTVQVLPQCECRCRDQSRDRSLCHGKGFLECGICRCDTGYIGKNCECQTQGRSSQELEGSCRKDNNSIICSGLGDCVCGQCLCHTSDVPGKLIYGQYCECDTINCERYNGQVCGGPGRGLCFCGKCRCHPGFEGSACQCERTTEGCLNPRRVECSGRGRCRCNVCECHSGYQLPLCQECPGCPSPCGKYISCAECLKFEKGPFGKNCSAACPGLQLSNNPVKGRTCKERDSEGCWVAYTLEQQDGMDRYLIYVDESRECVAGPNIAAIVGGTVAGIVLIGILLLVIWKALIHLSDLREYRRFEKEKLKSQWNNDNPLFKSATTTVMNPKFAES

COc1ccc(C[C@H]2NC[C@H](O)[C@H]2OC(C)=O)cc1 [ANISOMYCIN]
inhibition at 10 µM [1]: 98.5%
Activity [2]: Active
Activity [3]: <0.01
Activity [4]: <0.01
Activity [5]: 0%

C[C@@H]1CC[C@H]2[C@@H](C)C(=O)O[C@@H]3O[C@@]4(C)CC[C@@H]1[C@]32OO4 [ARTEMISININ]
selectivity ratio [6]: > 1180
selectivity ratio [7]: > 699
IC50 [8]: 36 mg/L (≈ 128 µM)
IC90 [8]: > 50 mg/L
IC50 [9]: 0.0085 mg/L (≈ 0.0301 µM)
IC50 [10]: > 10 mg/L

C[C@@H]1[C@H](O)[C@@H](C)/C=C/C=C/C=C/C=C/C=C/C=C/C=C/[C@H](O[C@@H]2O[C@H](C)[C@@H](O)[C@H](N)[C@@H]2O)C[C@@H]2O[C@](O)(C[C@@H](O)C[C@@H](O)[C@H](O)CC[C@@H](O)C[C@@H](O)CC(=O)O[C@H]1C)C[C@H](O)[C@H]2C(=O)O [AMPHOTERICIN B]
IC50 [8]: 1.1 mg/L (≈ 1.19 µM)
IC90 [8]: 2.1 mg/L (≈ 2.27 µM)

CCN(CC)CCCC(C)Nc1ccnc2cc(Cl)ccc12 (stereo not given) [CHLOROQUINE]
IC50 [10]: > 10 mg/L

C=C1[C@@H](C)[C@H]2[C@H](Cc3ccccc3)NC(=O)[C@]23OC(=O)/C=C/[C@H](O)CCC[C@@H](C)C/C=C/[C@H]3[C@@H]1O [CYTOCHALASIN B]
IC50 [11]: 0.26 mg/L (≈ 0.542 µM)
IC50 [12]: 5.6 mg/L (≈ 11.7 µM)
IC50 [13]: 6.5 mg/L (≈ 13.6 µM)
Ratio [14]: 17.2
IC50 [15]: 14.8 µM
IC50 [16]: 40 mg/L (≈ 83.4 µM)
Ratio [17]: 1.1
MIC [18]: 2.3 mg/L (≈ 4.8 µM)
Ratio [19]: 0.04

N=C(N)c1ccc(OCCCCCOc2ccc(C(=N)N)cc2)cc1 [PENTAMIDINE]
IC50 [8]: 1.6 mg/L (≈ 4.7 µM)
IC90 [8]: 3.5 mg/L (≈ 10.3 µM)
